According to ChEMBL document CHEMBL2396539, “Asymmetric synthesis of the four diastereoisomers of a novel non-steroidal farnesoid X receptor (FXR) agonist: role of the chirality on the biological activity” (Bioorg Med Chem, 2013):
pEC50: −log10 of the molar value.

Tests used:
[1] = molecular target: T1, Bile acid receptor (Homo sapiens, UniProt Q96RI1); assay: Agonist activity at GST-tagged human FXR LBD assessed as recruitment of biotinylated SRC-1 peptide after 30 mins by AlphaScreen assay
T1 sequence (Q96RI1 whole entry): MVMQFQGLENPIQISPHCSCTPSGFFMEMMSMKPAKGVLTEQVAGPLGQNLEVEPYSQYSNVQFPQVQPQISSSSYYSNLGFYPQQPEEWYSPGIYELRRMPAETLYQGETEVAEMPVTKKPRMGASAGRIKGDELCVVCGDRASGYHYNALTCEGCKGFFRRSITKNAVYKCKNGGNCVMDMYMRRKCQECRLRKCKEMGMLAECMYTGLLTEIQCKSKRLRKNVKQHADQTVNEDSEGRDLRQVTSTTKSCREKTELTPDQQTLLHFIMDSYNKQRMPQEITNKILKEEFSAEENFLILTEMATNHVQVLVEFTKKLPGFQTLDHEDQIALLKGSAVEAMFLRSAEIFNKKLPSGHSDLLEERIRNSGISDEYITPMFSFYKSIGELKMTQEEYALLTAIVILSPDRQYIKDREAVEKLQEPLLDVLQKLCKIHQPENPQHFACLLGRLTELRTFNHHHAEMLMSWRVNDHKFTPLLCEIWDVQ
Method in brief: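 Human FXR ligand-binding domain fused to GST was incubated with the ligand at increasing concentrations together with biotinylated SRC-1 peptide. Ligand-dependent recruitment of the coactivator peptide was read out by AlphaScreen. Where tested, compounds were single diastereoisomers or a mixture of syn- and anti-couples.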

[2] = molecular target: T2, Bile acid receptor (Homo sapiens) (UniProt Q96RI1); assay: Agonist activity at GST-tagged human FXR LBD assessed as recruitment of biotinylated SRC-1 peptide after 30 mins by AlphaScreen assay relative to CDCA
T2 sequence (whole entry): T1 sequence (Q96RI1 whole entry)

pEC50 [1]	Efficacy [2] [%]	Structure (SMILES)
5.70	140	CCc1nn(-c2ccccc2C)c2c1[C@@H](c1ccc(Oc3ccccc3)cc1)S[C@@H](C)C(=O)N2 (racemic)
5.52	35	CCC1SC(c2ccc(Oc3ccccc3)cc2)c2c(C)nn(-c3ccccc3C)c2NC1=O (mixture of isomers)
–	150	Cc1ccccc1-n1nc(C)c2c1NC(=O)[C@H](C)S[C@@H]2c1ccc(Oc2ccccc2)cc1 (racemic) [listing 1 of 2 here]
< 3.82	–	CCC[C@@H]1S[C@H](c2ccc(Oc3ccccc3)cc2)c2c(C)nn(-c3ccccc3C)c2NC1=O (racemic)

The next lines start with the compound.

Structure (SMILES)	pEC50 [1]	Efficacy [2] [%]
Cc1ccccc1-n1nc(C)c2c1NC(=O)[C@H](C)S[C@H]2c1ccc(Oc2ccccc2)cc1	< 3.82	–
Cc1ccccc1-n1nc(C)c2c1NC(=O)[C@@H](C)S[C@H]2c1ccc(Oc2ccccc2)cc1	< 3.82	–
Cc1ccccc1-n1nc(C)c2c1NC(=O)[C@@H](C)S[C@@H]2c1ccc(Oc2ccccc2)cc1	< 3.82	–
Cc1ccccc1-n1ncc2c1NC(=O)[C@H](C)S[C@@H]2c1ccc(Oc2ccccc2)cc1 (racemic)	< 3.82	–
Cc1ccccc1-n1nc(C)c2c1NC(=O)[C@H](C)S[C@@H]2c1ccc(Oc2ccccc2)cc1 [listing 1 of 2 here]	–	130
Cc1ccccc1-n1nc(C)c2c1NC(=O)CS[C@H]2c1ccc(Oc2ccccc2)cc1 (racemic)	4.85	8
Cc1ccccc1-n1nc(C)c2c1NC(=O)[C@H](C)S[C@@H]2c1ccc(Oc2ccccc2)cc1 [listing 2 of 2 here]	5.85	–
Cc1ccccc1-n1nc(C)c2c1NC(=O)[C@H](C)S[C@@H]2c1ccc(Oc2ccccc2)cc1 (racemic) [listing 2 of 2 here]	5.52	–
